From PMC9519467 (Bioactive Materials, 2022) come the findings set out here.

Data set [1] concerns 4T1 tumor-bearing mice. Briefly: In vivo biodistribution after tail vein injection. Set-up: species or system BALB/c mice. To be noted: 1–24 h. The method, boiled down: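 Female BALB/c mice (4–6 weeks, 18–20 g) received 5 × 10^5 4T1 cells subcutaneously in the right flank and were grouped once tumors reached about 100 mm3. Test compound (100 μL, 2.845 mg/mL in PBS) was injected into the tail vein; free P18 in 10% DMSO/PBS served as comparator. P18 fluorescence was imaged by IVIS under isoflurane at 1, 3, 6, 9, 12 and 24 h. Mean tumor-site intensity was computed, and excised organs and tumor were imaged at 24 h.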

Data set [2] concerns 4T1 tumor-bearing mice. Briefly: Tumor retention after intratumoral injection. It counts as in vivo, BALB/c mice. The settings on record: observed 6–120 h. The essentials:
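4T1 flank tumors were raised in female BALB/c mice, and test compound or free P18 solution (10 μL) was injected into the tumor. Fluorescence was imaged by IVIS under isoflurane at 6, 12, 24, 48, 72, 96 and 120 h, and tumor intensity was quantified. In a separate pair of groups, the MMP-2 inhibitor Ilomastat (8 mg/kg) was injected into the tumor 15 min before the test compound, compared with no inhibitor. Tumor fluorescence was imaged at serial time points.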

For data set [3], the system named is 4T1 tumor-bearing mice. Briefly: In vivo photothermal effect. Also on record: species or system BALB/c mice. To be noted: 6 h after tail vein injection, 660 nm, 0.5 W/cm^2, 6 min. The method, boiled down: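 The 4T1 model was female BALB/c mice with subcutaneous flank tumors, in two groups. One group got test compound i.v. (100 μL, 2.845 mg/mL in PBS); the comparator group got free P18 solution (100 μL) under the same conditions. Infrared thermal camera images and tumor temperature curves were recorded during irradiation.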

On to Purpurin 18 [P18], for which the “fluorescence signal at the tumor site” value in the data set on 4T1 tumor-bearing mice [1] was “barely detectable”. For the same substance, the “course of tumor fluorescence intensity post i.t. injection” value in the data set on 4T1 tumor-bearing mice [2] is recorded as “decreased gradually until 120 h”. In addition, the “temperature of the tumor under laser irradiation” value in the data set on 4T1 tumor-bearing mice [3] came to 41 °C.
